Results published in ChEMBL document CHEMBL1152689, “Synthesis, tautomerism, and antimicrobial, anti-HCV, anti-SSPE, antioxidant, and antitumor activities of arylazobenzosuberones” (Bioorg Med Chem, 2009).
Converted amounts (≈) assume the structure as drawn. The source made the active and inactive calls. The calls are words filed in the database; no cut-off is given here.

How the values were obtained:
Penicillium italicum [1] = experiment: Antimicrobial activity against Penicillium italicum at 5 ug/mL by agar diffusion method; assay type: functional; conditions: read-out: IZ
[2] = tested on: Syncephalastrum racemosum; experiment: Antimicrobial activity against Syncephalastrum racemosum at 5 ug/mL by agar diffusion method; assay type: functional; conditions: read-out: IZ
Candida albicans [3] = experiment: Antimicrobial activity against Candida albicans at 5 ug/mL by agar diffusion method; assay type: functional; conditions: read-out: IZ
Staphylococcus aureus [4] = experiment: Antimicrobial activity against Staphylococcus aureus at 5 ug/mL by agar diffusion method; assay type: functional; conditions: read-out: IZ
Pseudomonas aeruginosa [5] = experiment: Antimicrobial activity against Pseudomonas aeruginosa at 5 ug/mL by agar diffusion method; assay type: functional; conditions: read-out: IZ
Bacillus subtilis [6] = experiment: Antimicrobial activity against Bacillus subtilis at 5 ug/mL by agar diffusion method; assay type: functional; conditions: read-out: IZ
Escherichia coli [7] = experiment: Antimicrobial activity against Escherichia coli at 5 ug/mL by agar diffusion method; assay type: functional; conditions: read-out: IZ
Aspergillus fumigatus [8] = experiment: Antimicrobial activity against Aspergillus fumigatus at 2.5 ug/mL by agar diffusion method; assay type: functional; conditions: read-out: IZ
Penicillium italicum [9] = experiment: Antimicrobial activity against Penicillium italicum at 2.5 ug/mL by agar diffusion method; assay type: functional; conditions: read-out: IZ
[10] = tested on: Syncephalastrum racemosum; experiment: Antimicrobial activity against Syncephalastrum racemosum at 2.5 ug/mL by agar diffusion method; assay type: functional; conditions: read-out: IZ
Candida albicans [11] = experiment: Antimicrobial activity against Candida albicans at 2.5 ug/mL by agar diffusion method; assay type: functional; conditions: read-out: IZ
Staphylococcus aureus [12] = experiment: Antimicrobial activity against Staphylococcus aureus at 2.5 ug/mL by agar diffusion method; assay type: functional; conditions: read-out: IZ
Pseudomonas aeruginosa [13] = experiment: Antimicrobial activity against Pseudomonas aeruginosa at 2.5 ug/mL by agar diffusion method; assay type: functional; conditions: read-out: IZ
Bacillus subtilis [14] = experiment: Antimicrobial activity against Bacillus subtilis at 2.5 ug/mL by agar diffusion method; assay type: functional; conditions: read-out: IZ
Escherichia coli [15] = experiment: Antimicrobial activity against Escherichia coli at 2.5 ug/mL by agar diffusion method; assay type: functional; conditions: read-out: IZ
Aspergillus fumigatus [16] = experiment: Antimicrobial activity against Aspergillus fumigatus at 1.25 ug/mL by agar diffusion method; assay type: functional; conditions: read-out: IZ
Penicillium italicum [17] = experiment: Antimicrobial activity against Penicillium italicum at 1.25 ug/mL by agar diffusion method; assay type: functional; conditions: read-out: IZ
[18] = tested on: Syncephalastrum racemosum; experiment: Antimicrobial activity against Syncephalastrum racemosum at 1.25 ug/mL by agar diffusion method; assay type: functional; conditions: read-out: IZ
Candida albicans [19] = experiment: Antimicrobial activity against Candida albicans at 1.25 ug/mL by agar diffusion method; assay type: functional; conditions: read-out: IZ
Staphylococcus aureus [20] = experiment: Antimicrobial activity against Staphylococcus aureus at 1.25 ug/mL by agar diffusion method; assay type: functional; conditions: read-out: IZ
Pseudomonas aeruginosa [21] = experiment: Antimicrobial activity against Pseudomonas aeruginosa at 1.25 ug/mL by agar diffusion method; assay type: functional; conditions: read-out: IZ
Bacillus subtilis [22] = experiment: Antimicrobial activity against Bacillus subtilis at 1.25 ug/mL by agar diffusion method; assay type: functional; conditions: read-out: IZ
Escherichia coli [23] = experiment: Antimicrobial activity against Escherichia coli at 1.25 ug/mL by agar diffusion method; assay type: functional; conditions: read-out: IZ
Aspergillus fumigatus [24] = experiment: Antimicrobial activity against Aspergillus fumigatus by agar diffusion method; assay type: functional
Outline: (§1)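 Agar diffusion on plates against bacteria and fungi. MIC taken as the lowest concentration giving no visible growth on the plate.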

Penicillium italicum [25] = experiment: Antimicrobial activity against Penicillium italicum by agar diffusion method; assay type: functional; outline: as §1
[26] = tested on: Syncephalastrum racemosum; experiment: Antimicrobial activity against Syncephalastrum racemosum by agar diffusion method; assay type: functional; outline: as §1
Candida albicans [27] = experiment: Antimicrobial activity against Candida albicans by agar diffusion method; assay type: functional; outline: as §1
Staphylococcus aureus [28] = experiment: Antimicrobial activity against Staphylococcus aureus by agar diffusion method; assay type: functional; outline: as §1
Bacillus subtilis [29] = experiment: Antimicrobial activity against Bacillus subtilis by agar diffusion method; assay type: functional; outline: as §1
Hepatitis C virus = experiment: Antiviral activity against HCV by cell based replicon assay; assay type: functional, Hepacivirus hominis
Outline: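 HCV replicon cells plated at 1×10^4 per well. Next day incubated at 37 °C with serially diluted compound in DMEM with 2% FBS and 0.5% DMSO. HCV RNA copy number measured by quantitative RT-PCR on total cellular RNA. Each point is the average of five replicates. Cytotoxicity measured by MTS in parallel.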

Measles morbillivirus = experiment: Antiviral activity against Measles virus infected in intracranially dosed hamster assessed as inhibition of subacute sclerosing panencephalitis; assay type: functional
Outline: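 Hamsters under ether anesthesia injected intracranially, into the subarachnoid space at 2 mm depth, at 5, 10 and 20 mg/kg/day for 10 days. Four animals per group sacrificed on days 1–20. Brains homogenized in PBS and centrifuged, supernatant deproteinized with ethanol, then MIC in brain tissue determined by HPLC and bioassay.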

[30] = tested on: Radical scavenging activity; experiment: Antioxidant activity assessed as DPPH free radical scavenging activity by measuring reduction in DPPH absorbance by ELISA relative to untreated control; assay type: functional; parameters: concentration or dose not given beside the values
Outline: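 Test compounds dissolved in DMSO, ascorbic acid standard in water, both serially diluted. 10 µl sample added to 90 µl of 100 µM DPPH in methanol and kept in the dark at 37 °C for 30 min. Absorbance read at 515 nm. Blank is DMSO plus DPPH. % reduction = (A_B − A_A)/A_B × 100. Run in triplicate.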

[31] = Antioxidant activity assessed as inhibition of peroxynitrite-mediated 3-nitrotyrosine formation by HPLC; assay type: functional
Outline: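 Tyrosine and peroxynitrite, each 100 µM, reacted with compound at 0–300 µM in 100 mM phosphate buffer pH 7.4 at 37 °C for 15 min. Peroxynitrite made from acidified H2O2 plus KNO2, quenched with NaOH, and kept on ice no longer than 30 min before use.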

MC-38 = experiment: Antitumor activity against mouse Colon 38 cells implanted in iv dosed C57BL/6 mouse administered as single dose; assay type: functional, organism-based
Outline: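 Female C57BL/6 mice, 6 weeks old, given about 30 mg Colon 38 tumor tissue s.c. in the flank. Randomized into groups of n = 5 when tumors reached about 300 mm3 (day 1). Compound in 5% glucose given as a single iv tail-vein dose on day 1; controls received 5% glucose. Tumor volume = (length × width²)/2 and body weight tracked.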

[32] = biological target: DNA topoisomerase 2-alpha (Mus musculus) (UniProt Q01320); experiment: Inhibition of topoisomerase 2 from mouse P388 cells assessed as relaxation of pBR322 DNA by agarose gel electrophoresis relative to etoposide; assay type: cell-based
Outline: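 Topoisomerase II purified from P388 cells. One unit relaxes 0.125 µg supercoiled pBR322 DNA, incubated with or without inhibitor at 30 °C for 1 h in 50 mM Tris-HCl pH 8.0, 100 mM KCl, 10 mM MgCl2, 0.5 mM DTT, 1 mM ATP and 30 µg/ml BSA. Products run on 0.7% agarose in TBE, stained with ethidium bromide and imaged under UV.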

[33] = biological target: T1, DNA topoisomerase 1 (Homo sapiens) (UniProt P11387); experiment: Inhibition of topoisomerase 1 relative to etoposide
T1 sequence (whole entry): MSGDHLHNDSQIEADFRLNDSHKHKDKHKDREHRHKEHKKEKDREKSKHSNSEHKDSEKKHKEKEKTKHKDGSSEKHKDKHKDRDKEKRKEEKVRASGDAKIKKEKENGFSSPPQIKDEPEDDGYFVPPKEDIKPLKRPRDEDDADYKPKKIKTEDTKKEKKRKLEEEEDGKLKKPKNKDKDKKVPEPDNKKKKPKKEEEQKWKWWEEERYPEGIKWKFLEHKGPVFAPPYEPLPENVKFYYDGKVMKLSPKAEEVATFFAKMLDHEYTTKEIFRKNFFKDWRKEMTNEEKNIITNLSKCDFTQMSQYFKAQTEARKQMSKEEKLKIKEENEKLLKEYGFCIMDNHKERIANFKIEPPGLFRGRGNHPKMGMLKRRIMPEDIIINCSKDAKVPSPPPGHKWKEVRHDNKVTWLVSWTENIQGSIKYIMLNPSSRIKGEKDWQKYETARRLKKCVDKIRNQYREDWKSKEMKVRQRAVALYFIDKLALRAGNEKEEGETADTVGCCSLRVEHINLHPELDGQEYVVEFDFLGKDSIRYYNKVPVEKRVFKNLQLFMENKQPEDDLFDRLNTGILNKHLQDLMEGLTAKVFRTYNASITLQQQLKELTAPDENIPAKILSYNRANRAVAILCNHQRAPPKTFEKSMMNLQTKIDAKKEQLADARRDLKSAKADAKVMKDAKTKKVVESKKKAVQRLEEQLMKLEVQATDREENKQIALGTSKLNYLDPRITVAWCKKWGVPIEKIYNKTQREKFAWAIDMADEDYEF

Aspergillus fumigatus [34] = experiment: Antimicrobial activity against Aspergillus fumigatus at 5 ug/mL by agar diffusion method; assay type: functional; conditions: read-out: IZ
Escherichia coli [35] = experiment: Antimicrobial activity against Escherichia coli by agar diffusion method; assay type: functional; outline: as §1

Sequence of DNA topoisomerase 2-alpha (Mus musculus) (Q01320 whole entry): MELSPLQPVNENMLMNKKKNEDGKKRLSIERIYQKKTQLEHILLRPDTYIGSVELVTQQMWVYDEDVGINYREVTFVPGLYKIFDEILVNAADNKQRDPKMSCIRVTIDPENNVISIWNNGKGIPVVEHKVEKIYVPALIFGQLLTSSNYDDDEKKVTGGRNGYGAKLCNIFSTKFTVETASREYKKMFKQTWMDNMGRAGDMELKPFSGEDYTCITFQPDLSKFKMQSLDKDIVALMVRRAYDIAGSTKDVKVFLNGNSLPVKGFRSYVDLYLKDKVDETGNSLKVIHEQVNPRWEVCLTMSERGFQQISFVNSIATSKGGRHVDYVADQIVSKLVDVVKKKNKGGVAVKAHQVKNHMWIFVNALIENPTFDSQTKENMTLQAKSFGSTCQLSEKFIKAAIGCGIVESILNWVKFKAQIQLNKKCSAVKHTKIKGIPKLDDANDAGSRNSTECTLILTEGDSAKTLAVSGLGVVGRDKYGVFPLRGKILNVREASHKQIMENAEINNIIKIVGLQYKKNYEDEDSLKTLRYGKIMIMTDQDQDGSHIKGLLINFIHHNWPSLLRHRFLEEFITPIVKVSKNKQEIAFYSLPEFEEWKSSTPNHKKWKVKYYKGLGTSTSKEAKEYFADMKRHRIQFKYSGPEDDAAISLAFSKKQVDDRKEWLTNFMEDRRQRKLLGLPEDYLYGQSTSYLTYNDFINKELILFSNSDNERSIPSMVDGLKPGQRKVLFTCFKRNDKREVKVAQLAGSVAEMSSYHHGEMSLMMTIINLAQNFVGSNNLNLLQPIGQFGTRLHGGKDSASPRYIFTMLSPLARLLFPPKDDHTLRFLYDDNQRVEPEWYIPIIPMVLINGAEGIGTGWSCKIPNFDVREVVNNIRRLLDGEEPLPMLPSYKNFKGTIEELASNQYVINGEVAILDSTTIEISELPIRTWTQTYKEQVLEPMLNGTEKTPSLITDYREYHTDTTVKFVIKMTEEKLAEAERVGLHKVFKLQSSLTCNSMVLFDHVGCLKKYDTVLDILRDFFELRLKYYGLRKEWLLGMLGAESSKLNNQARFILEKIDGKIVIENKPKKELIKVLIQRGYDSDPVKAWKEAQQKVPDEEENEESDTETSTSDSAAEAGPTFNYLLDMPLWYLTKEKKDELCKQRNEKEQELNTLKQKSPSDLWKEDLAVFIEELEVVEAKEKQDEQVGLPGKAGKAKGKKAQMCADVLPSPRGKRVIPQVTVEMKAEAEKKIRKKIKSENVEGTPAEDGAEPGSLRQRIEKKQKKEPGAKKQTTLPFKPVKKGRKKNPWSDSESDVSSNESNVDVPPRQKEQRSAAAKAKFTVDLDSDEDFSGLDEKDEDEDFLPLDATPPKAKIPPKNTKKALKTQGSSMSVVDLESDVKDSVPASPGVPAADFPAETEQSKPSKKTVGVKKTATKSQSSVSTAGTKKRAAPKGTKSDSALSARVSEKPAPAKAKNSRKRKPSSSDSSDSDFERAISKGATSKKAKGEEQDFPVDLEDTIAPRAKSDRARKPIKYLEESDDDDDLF

Row | Compound | zone of inhibition at 5 µg/mL (Penicillium italicum [1]) | zone of inhibition at 5 µg/mL [2] | zone of inhibition at 5 µg/mL (Candida albicans [3]) | zone of inhibition at 5 µg/mL (Staphylococcus aureus [4]) | zone of inhibition at 5 µg/mL (Pseudomonas aeruginosa [5]) | zone of inhibition at 5 µg/mL (Bacillus subtilis [6]) | zone of inhibition at 5 µg/mL (Escherichia coli [7]) | zone of inhibition at 2.5 µg/mL (Aspergillus fumigatus [8]) | zone of inhibition at 2.5 µg/mL (Penicillium italicum [9]) | zone of inhibition at 2.5 µg/mL [10] | zone of inhibition at 2.5 µg/mL (Candida albicans [11]) | zone of inhibition at 2.5 µg/mL (Staphylococcus aureus [12]) | zone of inhibition at 2.5 µg/mL (Pseudomonas aeruginosa [13]) | zone of inhibition at 2.5 µg/mL (Bacillus subtilis [14]) | zone of inhibition at 2.5 µg/mL (Escherichia coli [15]) | zone of inhibition at 1.25 µg/mL (Aspergillus fumigatus [16]) | zone of inhibition at 1.25 µg/mL (Penicillium italicum [17]) | zone of inhibition at 1.25 µg/mL [18] | zone of inhibition at 1.25 µg/mL (Candida albicans [19]) | zone of inhibition at 1.25 µg/mL (Staphylococcus aureus [20]) | other results
1 | CC(=O)c1ccc(N/N=C2\CCCc3ccccc3C2=O)cc1 | 17 mm | 16 mm | 10 mm | 15 mm | 0 mm | 16 mm | 12 mm | 11 mm | 6 mm | 9 mm | 7 mm | 8 mm | 0 mm | 10 mm | 0 mm | 6 mm | 4 mm | 6 mm | 3 mm | 5 mm | zone of inhibition at 1.25 µg/mL (Pseudomonas aeruginosa [21]): 0 mm; zone of inhibition at 1.25 µg/mL (Bacillus subtilis [22]): 7 mm; zone of inhibition at 1.25 µg/mL (Escherichia coli [23]): 0 mm; MIC (Aspergillus fumigatus [24]): 0.625 µg/mL (≈ 2.04 µM); MIC (Penicillium italicum [25]): 1.25 µg/mL (≈ 4.08 µM); MIC [26]: 0.313 µg/mL (≈ 1.02 µM); MIC (Candida albicans [27]): 1.25 µg/mL (≈ 4.08 µM); MIC (Staphylococcus aureus [28]): 0.625 µg/mL (≈ 2.04 µM); MIC (Bacillus subtilis [29]): 0.313 µg/mL (≈ 1.02 µM); MIC (Hepatitis C virus): 1.09 µg/mL (≈ 3.56 µM); MIC (Measles morbillivirus): 6.12 µg/mL (≈ 20 µM); Activity [30]: 81%; IC50 [31]: 56.1 µM; Activity (MC-38): Active; Ratio [32]: 4.33; Ratio [33]: 4.3; zone of inhibition at 5 µg/mL (Aspergillus fumigatus [34]): 20 mm
2 | Cc1cccc(N/N=C2\CCCc3ccccc3C2=O)c1 | 14 mm | 19 mm | 9 mm | 12 mm | 0 mm | 15 mm | 12 mm | 14 mm | 6 mm | 12 mm | 6 mm | 8 mm | 0 mm | 10 mm | 6 mm | 9 mm | 3 mm | 8 mm | 2 mm | 5 mm | zone of inhibition at 1.25 µg/mL (Pseudomonas aeruginosa [21]): 0 mm; zone of inhibition at 1.25 µg/mL (Bacillus subtilis [22]): 8 mm; zone of inhibition at 1.25 µg/mL (Escherichia coli [23]): 0 mm; MIC (Aspergillus fumigatus [24]): 0.313 µg/mL (≈ 1.12 µM); MIC (Penicillium italicum [25]): 1.25 µg/mL (≈ 4.49 µM); MIC [26]: 0.313 µg/mL (≈ 1.12 µM); MIC (Candida albicans [27]): 1.25 µg/mL (≈ 4.49 µM); MIC (Staphylococcus aureus [28]): 0.625 µg/mL (≈ 2.25 µM); MIC (Bacillus subtilis [29]): 0.313 µg/mL (≈ 1.12 µM); MIC (Escherichia coli [35]): 2.5 µg/mL (≈ 8.98 µM); MIC (Hepatitis C virus): 1.02 µg/mL (≈ 3.67 µM); MIC (Measles morbillivirus): 6.01 µg/mL (≈ 21.6 µM); Activity [30]: 83.1%; IC50 [31]: 55.1 µM; Activity (MC-38): Active; Ratio [32]: 4.66; Ratio [33]: 4.46; zone of inhibition at 5 µg/mL (Aspergillus fumigatus [34]): 22 mm
